EP2 antag = human EP2 receptor antagonists, primary screen, TR-FRET cAMP, C6 glioma cells | C6 glioma cells expressing human EP2; cells stimulated with saturating PGE2 | inhibition, % at 25 µM | 260,000 tested, 0.52% active | AID 1422, 2008;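 active means percent inhibition above 40 after rounding to a whole number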;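 further: rat C6 glioma host cells with rolipram phosphodiesterase inhibitor present; the protocol text gives 20 µM as final concentration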
Target sequence (P43116 whole entry, looked up): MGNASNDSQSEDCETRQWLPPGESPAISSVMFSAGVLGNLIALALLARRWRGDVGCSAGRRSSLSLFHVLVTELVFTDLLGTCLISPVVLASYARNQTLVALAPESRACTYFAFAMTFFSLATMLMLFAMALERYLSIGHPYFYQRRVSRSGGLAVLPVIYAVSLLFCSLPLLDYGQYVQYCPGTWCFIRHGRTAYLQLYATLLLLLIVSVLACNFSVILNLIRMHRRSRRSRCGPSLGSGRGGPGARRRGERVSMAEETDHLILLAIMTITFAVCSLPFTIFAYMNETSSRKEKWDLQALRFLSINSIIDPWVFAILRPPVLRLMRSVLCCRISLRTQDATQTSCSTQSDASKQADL
EP2 modulator = EP2 receptor modulators, cAMP readout, primary screen, cell-based, HTRF cAMP, PGE2 stimulation; Prostaglandin E2 receptor EP2 subtype (Homo sapiens), P43116; EP2-expressing cells, cAMP HTRF FRET, PGE2 co-stimulation; induction, % at 25 µM; 260,000 tested, 0.83% active; AID 940, 2007;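 active means compounds whose cAMP rise, as percent of the full-agonist control response, exceeds 60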;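 further: rat C6 glioma line stably carrying human EP2 under a CMV promoter; the protocol text gives 20 µM as final concentration; 100% = response of wells given 1 µM PGE2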
PHOSPHO1 inh = PubChem AID 1565; Phosphoethanolamine/phosphocholine phosphatase (Homo sapiens), Q8TCT1; recombinant PHOSPHO1, absorbance phosphatase assay; inhibition, % at 13.3 µM; 290,000 tested, 1.1% active; in the data active means inhibition above about 60%
Tb hexokinase = Trypanosoma brucei hexokinase 1 inhibitors, primary screen, biochemical, G6PDH-coupled NADH absorbance, MLSCN library; recombinant TbHK1, G6PDH-coupled NADH A340; inhibition, % at 10 µM; 220,000 tested, 0.11% active; AID 1430, 2008;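 active means inhibition of 50% or more in the single-dose primary screen; inactive means inhibition below 50%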
PfGluPho inh = PfG6PD enzyme inhibitors, primary screen, biochemical, fluorescence intensity, uHTS; glucose-6-phosphate dehydrogenase-6-phosphogluconolactonase (Plasmodium falciparum 3D7); inhibition, % at 20 µM; 350,000 tested, 0.78% active; PfGluPho enzyme, NADPH resazurin-diaphorase fluorescence;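 active means inhibition reaching at least a set limit at 20 µM in the primary screen, cut at about 59% in these data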;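 further: 0% = DMSO wells with substrate and 100% = DMSO wells lacking glucose-6-phosphate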
HKDC1 inh = HKDC1 hexokinase inhibitors, primary screen, biochemical, fluorescence, uHTS; recombinant HKDC1, G6PDH/diaphorase resazurin coupled fluorescence; AID 493160, 2011; inhibition, % at 20 µM; 340,000 tested, 0.16% active;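 active means inhibition above about 35% when tested at 20 µM, limit read from the data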;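 further: plate controls were DMSO wells with enzyme for no effect and DMSO wells lacking enzyme for full effect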
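Material: recombinant HKDC1 hexokinase; Amount: HKDC1 at 5 µg/mL; Medium: Tris pH 8.0 buffer with MgCl2, Tween-20, BSA, BME; Schedule: 90 min reaction incubation at room temperature, dark; Technique: coupled resazurin fluorescence, excitation 525 nm, emission 613 nm.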
PfG6PD confirm = PfG6PD inhibitors, hit retest, confirmation, biochemical, fluorescence intensity, single concentration; shares compounds with PfGluPho inh; recombinant PfGluPho, NADPH-diaphorase-resazurin fluorescence; inhibition, % at 20 µM; 2,400 tested, 34% active; AID 504753, 2011;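 active means inhibition of at least 50% at 20 µM in any single replicate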;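 further: 0% = DMSO with substrate and 100% = DMSO lacking glucose-6-phosphate substrate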
Diaph ctr 10uM = diaphorase inhibitors and chemical oxidizers, confirmation, counter-screen for P. falciparum G6PD inhibitor project, biochemical, fluorescence intensity, 10 µM NADPH. 820 tested, 39% active. AID 504862, 2011. shares compounds with PfGluPho inh. diaphorase-coupled resazurin reduction, NADPH 10 uM. inhibition, % at 20 µM;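 active means average inhibition reaching 50% or more with the compound at 20 µM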;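 further: resorufin red fluorescence formed as diaphorase reduces resazurin using NADPH; 0% = DMSO with enzyme and 100% = DMSO without enzyme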
Diaph ctr 30uM = diaphorase inhibitors and chemical oxidizers, confirmation, counter-screen for P. falciparum G6PD inhibitor project, biochemical, fluorescence intensity, 30 µM NADPH; shares compounds with PfGluPho inh; Diaphorase/resazurin coupled assay, resorufin fluorescence; inhibition, % at 20 µM; 820 tested, 29% active;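 active means inhibition averaging 50% or more, tested at 20 µM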;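 further: 0% = DMSO with enzyme and 100% = DMSO wells lacking diaphorase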
Starred values were filed as active, the others as inactive; · = no result given. Only some compounds are listed: those with a hit (about 2.5% of all), similar ones and a draw of the others.

SMILES	EP2 antag	EP2 modulator	PHOSPHO1 inh	Tb hexokinase	PfGluPho inh	HKDC1 inh	PfG6PD confirm	others
OC(CN1CCCC1)Cn1ccc2ccccc21 (stereo not given)	·	·	·	·	-2	-3	·
CCOC(=O)c1c(NC(=O)c2ccccc2Cl)sc2c1CCc1ccccc1-2	7	30	18	-6	72*	-1	28
Cc1nc2ccc(-c3nc4ccccc4o3)cc2[nH]1	10	-14	-7	-3	2	2	·
COc1ccc(NC(=S)Nc2cccnc2)c(OC)c1	13	-34	-21	-6	9	-10	·
CCOC(=O)C1=C(C)Nc2nc(=S)[nH]n2C1c1ccc(Cl)cc1 (stereo not given)	·	-16	97*	-7	61*	4	19
O=C(NCC1COc2ccccc2O1)c1ncoc1-c1cccs1 (stereo not given)	·	-18	·	·	·	·	·
CCC(=O)OCCNc1cc(Sc2nc3ccccc3s2)c2nonc2c1[N+](=O)[O-]	32	-15	88*	3	79*	14	64*	Diaph ctr 10uM=-5;Diaph ctr 30uM=-6
CN1CCc2nc(SCC(=O)Nc3c(Cl)cccc3Cl)c(C#N)cc2C1	18	-17	·	·	·	·	·
CC(=O)c1cccc(NC(=O)c2cnn(-c3ccccc3)c2C)c1	·	·	14	·	75*	6	51*	Diaph ctr 10uM=41;Diaph ctr 30uM=35
Cc1ccc2[nH]c(=O)c(CN(CCN3CCOCC3)C(=O)Nc3cccc(Cl)c3)cc2c1	4	-14	·	·	·	·	·
Cc1ccsc1/C=N\NC(=O)CC(=O)NCc1ccccc1	2	3	13	-13	86*	8	73*	Diaph ctr 10uM=61*;Diaph ctr 30uM=41
Cc1cccc(OCCC(=O)NCC(=O)Nc2cccc(C)c2C)c1	2	5	-1	28	105*	-4	91*	Diaph ctr 10uM=81*;Diaph ctr 30uM=67*
CN1CCc2nc(SCc3ccc(Cl)c(Cl)c3)c(C#N)cc2C1	6	-65	·	·	·	·	·
CCN(c1ccccc1)S(=O)(=O)c1ccc(N2CCN(c3ccc(O)cc3)CC2)nc1	·	·	·	·	76*	11	16
CN(C)CCCn1c(-c2ccncc2)n[nH]c1=S	4	17	·	·	·	·	·
CCc1cc2cc3c(cc2nc1SCC(=O)Nc1ccc(OC)cc1)OCO3	20	8	·	·	·	·	·
Clc1ccc2nc(-c3ccc4c(c3)OCO4)cn2c1	6	-13	40	-22	73*	-5	50*	Diaph ctr 10uM=17;Diaph ctr 30uM=19
Cc1cc(C)nc(SCc2nnc(SCC(=O)Nc3cc(Cl)ccc3Cl)n2C)n1	7	-12	·	·	·	·	·
CCOC(=O)c1cnc2c(OC)cccc2c1Nc1ccc2c(c1)OCCO2	6	39	-21	-21	68*	-2	29
Cc1nc2oc3c(NCc4ccccc4)ncnc3c2c2c1COC(C)(C)C2	·	6	-25	-16	19	26	·
COc1ccc(C(=O)N/C(N)=N/c2nc3ccccc3o2)cc1	13	-1	9	-17	-1	-3	·
C[N+](C)(C)C1CCS(=O)(=O)C1 (stereo not given)	8	-26	·	·	·	·	·
C#CCOCCOCCOCCNc1nc(N2CCN(C(=O)CCCCCCCCCCNC(=O)[C@H](CCCCN)n3cc(CCO)nn3)CC2)nc(N2CCN(C(=O)CCCCCCCCCCNC(=O)[C@H](CCCCN)n3cc(CCO)nn3)CC2)n1	·	·	·	·	68*	-10	23
Cc1cc(O)c(Sc2ncn[nH]2)cc1NS(=O)(=O)c1ccc(Cl)cc1	·	·	·	·	22	2	·
Cc1ccc2nc(-c3ccc4c(c3)NC(=O)CO4)cn2c1	18	-22	-6	-18	104*	-2	41
